Assay outcomes: PubChem, The Scripps Research Institute Molecular Screening Center
DAGLB inh – DAGLB lipase inhibitors, primary screen, biochemical, fluorescence, HTS; HEK293T DAGLB membrane lysate, EnzChek fluorogenic substrate; Diacylglycerol lipase-beta (Homo sapiens), Q8NCG7; 340,000 compounds, 0.059% hits; inhibition, % at 5.17 µM; in the data active = inhibition above about 34%
PRMT1 inh – PRMT1 methyltransferase inhibitors, primary screen, biochemical, fluorescence polarization; Protein arginine N-methyltransferase 1 (Homo sapiens), Q99873; recombinant PRMT1, activity-based probe fluorescence polarization; inhibition, % at 2.79 µM; 370,000 compounds, 1.3% hits; AID 652257, 2013;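 active = inhibition above about 21% made by adding two undisclosed values, limit read from the data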
Target sequence (Q99873 whole entry, looked up): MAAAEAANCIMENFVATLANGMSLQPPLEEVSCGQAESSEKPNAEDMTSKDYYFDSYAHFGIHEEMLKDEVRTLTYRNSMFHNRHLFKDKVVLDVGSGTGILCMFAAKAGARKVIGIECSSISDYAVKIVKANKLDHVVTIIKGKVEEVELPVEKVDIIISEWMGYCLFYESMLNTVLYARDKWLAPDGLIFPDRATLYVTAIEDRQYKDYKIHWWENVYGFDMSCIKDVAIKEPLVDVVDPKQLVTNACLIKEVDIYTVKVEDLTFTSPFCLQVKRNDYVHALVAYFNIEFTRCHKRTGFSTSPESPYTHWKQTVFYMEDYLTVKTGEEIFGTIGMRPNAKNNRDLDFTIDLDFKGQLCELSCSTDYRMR
HTRA1 inh – HTRA1 serine protease inhibitors, primary screen, biochemical, fluorescence polarization, HTS | 340,000 compounds, 0.5% hits | inhibition, % at 5.96 µM | AID 504803, 2011 | Q92743 | recombinant HTRA1, FP-rhodamine activity-based probe; in the data active = inhibition above about 36%
mABHD4 FP – ABHD4 inhibitors, primary screen, biochemical, fluorescence polarization, mouse. (Lyso)-N-acylphosphatidylethanolamine lipase (Mus musculus), Q8VD66. purified mABHD4, FP-Rh probe fluorescence polarization. inhibition, % at 8.92 µM. 370,000 compounds, 0.54% hits;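 active = inhibition exceeding the mean over every tested compound plus 3 SD, cut at about 30% in these data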
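Assay system: Wild-type mouse ABHD4 protein | Medium: HEPES pH 7.0 buffer, 150 mM NaCl, 0.01% Pluronic F-127 | Incubation: Enzyme–compound pre-incubation 45 min, then probe 60 min, both 25 °C | Technique: Fluorescence polarization with parallel and perpendicular emission, 525/598 nm | Evaluation: % inhibition of FP-Rh probe binding versus controls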
rCAG RNA binder – binders of r(CAG) RNA repeats, primary screen, biochemical, fluorescence | r(CAG) RNA repeat, TO-PRO-1 dye displacement fluorescence | inhibition, % at 3 µM | 370,000 compounds, 1.3% hits | AID 651821, 2012;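 active = inhibition above the plate cutoff, the mean of all test compounds on that plate plus 3 SD, cut at about 35% in these data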;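 note: higher means more dye released from RNA so lower well fluorescence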
LEDGF integ inh – blockers of LEDGF/p75-dependent integrase strand transfer – biochemical, TR-FRET, high throughput, primary screen; TR-FRET IN-LEDGF/p75 DNA integration, Eu/Cy5; inhibition, % at 3.7 µM; 370,000 compounds, 0.64% hits;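 active = inhibition above the screen-wide mean plus 3 SD, cut at about 13% in these data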;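 note: signal is the Cy5 over europium emission ratio at 671 and 618 nm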
rCAG bind conf – small molecules binding CAG repeat RNA – biochemical, fluorescence, confirmation; shares compounds with rCAG RNA binder; r(CAG) RNA repeat, TO-PRO-1 dye displacement fluorescence; inhibition, % at 3 µM; 4,300 compounds, 70% hits;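 active = inhibition above a per-plate cutoff, the mean inhibition of sample wells plus 3 SD, cut at about 35% in these data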;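 note: loss of TO-PRO-1 fluorescence as compound displaces dye from 1x1 AA loop RNA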
DNA CAG counter – displacement of TO-PRO-1 from CAG DNA duplex, counter-screen for rCAG RNA repeat binder project, biochemical, fluorescence, TO-PRO-1 dye, d(CAG) DNA oligo. AID 652068, 2013. d(CAG) DNA oligo TO-PRO-1 dye displacement. 4,300 compounds, 94% hits. shares compounds with rCAG RNA binder. inhibition, % at 3 µM;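 active = inhibition above its plate's cutoff, the mean test-well inhibition plus 3 SD, cut at about 4.8% in these data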;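 note: hits displace the dye from DNA and so lower well fluorescence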
Hits are given with their value; – = inactive; · = no result given. Hits are enriched below; roughly 3.2% of the tested compounds scored in any of these assays.

SMILES	DAGLB inh	PRMT1 inh	HTRA1 inh	mABHD4 FP	rCAG RNA binder	LEDGF integ inh	rCAG bind conf	DNA CAG counter
CS(=O)(=O)C1=C(O)C(=O)N(CCCC(=O)O)C1c1ccccc1F (stereo unspecified)	–	–	–	–	–	–	·	·
CCOC(=O)CC1=NN(c2ccccc2)C(=O)/C1=C\c1ccc(OC)cc1OC	–	–	–	–	65	–	–	5.3
Nc1nc2cc(S(=O)(=O)N3CCOCC3)ccc2o1	–	–	–	–	–	–	·	·
O=C(Nc1nnc(S(=O)(=O)N2CCCCCC2)s1)c1ccc(Br)cc1	–	–	–	–	–	–	·	·
O=C1c2ccccc2-c2cccc(C(=O)N3CCCCC3)c21	–	–	–	–	–	–	·	·
CCCc1cc(=O)[nH]c(Nc2ccc(O)cc2)n1	–	–	–	–	–	–	·	·
Cc1cc(C(=O)Nc2ncc(C)s2)c2ccccc2n1	–	–	–	–	–	–	·	·
O=C1NCC(COCc2ccco2)O1 (stereo unspecified)	–	–	–	–	–	–	·	·
COc1ccc(Cl)cc1NC(=S)N(Cc1ccc(C(=O)O)cc1)Cc1ccc(OC)c(OC)c1	–	–	–	–	50	–	48	15
CC(C)CCN1C(=O)c2ccc(C(=O)Nc3ccc(Br)cc3C(=O)O)cc2C1=O	–	–	–	–	63	–	79	73
O=C(COc1ncnc2ccccc12)Nc1cc([N+](=O)[O-])ccc1Cl	–	–	–	–	–	–	·	·
Cc1cc(C)n(CCc2nc(-c3cc4ccccc4o3)cs2)n1	–	–	–	–	–	–	·	·
CC(OC(=O)c1ccccc1C(=O)N(C)c1ccccc1)C(=O)Nc1ccc(C(N)=O)cc1 (stereo unspecified)	–	–	–	–	–	–	·	·
CC(C)(C)c1ccc(S(=O)(=O)NC(=O)C2(C)CCN2C(=O)C2(c3ccc(Cl)cc3)CC2)cc1 (stereo unspecified)	·	–	·	–	71	–	59	21
O=[N+]([O-])c1ccc(/C=N/Nc2nc(NCc3ccccc3)nc(N3CCOCC3)n2)cc1	–	–	–	–	–	–	·	·
COc1ccccc1/C=N/NC(=O)c1ccccc1NS(=O)(=O)c1ccc(C)cc1	–	–	–	–	39	–	45	14
CC(C)C[C@H]1COc2ccc(Cl)cc2S(=O)(=O)N1C[C@H](NC(=O)OC(C)(C)C)C(C)C	·	–	·	–	–	–	·	·
COC(=O)[C@@H]1C[C@H]1[C@@H](NC(=O)c1cc(C)on1)c1ccccc1	–	–	–	–	–	–	·	·
CC(=O)c1cccc(S(=O)(=O)NC2CCCCCC2)c1	–	–	–	–	–	–	·	·
Cc1cccc(NC(=O)c2cc(Cl)nc3ccccc23)n1	–	–	–	–	–	–	·	·
CCn1cc(/C=C/c2cc[n+](C)cc2)c2ccccc21	–	–	–	–	–	–	·	·
COc1cc(C2C3=C(Nc4nc(N)[nH]c(=O)c42)c2ccccc2C3=O)ccc1O (stereo unspecified)	–	–	–	–	60.5	–	–	20.1
Cc1ccc(S(=O)(=O)N2[C@@H](c3ccccc3)C(C(=O)O)=CC[C@H]2c2ccc(Cl)c(Cl)c2)cc1	–	–	–	–	61	–	81	48
CCC(=O)Nc1c(S(=O)(=O)c2ccccc2)c2nc3ccccc3nc2n1C(C)c1ccccc1 (stereo unspecified)	–	–	–	–	–	–	·	·
Cc1cc(NS(=O)(=O)c2ccc(NC(=O)CSc3nnc(-c4ccco4)n3Cc3ccco3)cc2)nc(C)n1	–	–	–	–	–	–	·	·
SMILES	DAGLB inh	PRMT1 inh	HTRA1 inh	mABHD4 FP	rCAG RNA binder	LEDGF integ inh	rCAG bind conf	DNA CAG counter
CCS(=O)(=O)C1=NSC2=NC(=O)/C(=C\c3ccc(OC(=O)c4ccco4)c(OC)c3)C(=N)N21	–	–	–	–	–	–	·	·
NC(c1csc(NC(=O)Nc2cccc(Cl)c2)n1)c1ccccc1Cl (stereo unspecified)	·	–	·	–	41.1	–	49.6	16.9
Cc1cc(N2C(=O)C(O)=C(C(=O)c3ccco3)C2c2cccc(Oc3ccccc3)c2)no1 (stereo unspecified)	–	–	–	–	58	–	59	21
Nc1nc2c(c(=O)[nH]1)C(c1ccccc1)C1=C(N2)c2ccccc2C1=O (stereo unspecified)	–	–	–	–	61.8	–	–	26.6
O=C(O)c1cccc(NC(=O)c2cn(-c3ccccc3)nc2-c2ccncc2)c1	–	–	–	–	–	–	·	·
CC(C)Oc1cccc(-c2n[nH]c(=S)n2N=Cc2ccc(OCc3ccccc3)cc2)c1	·	–	·	–	50.6	–	52.4	26.3
CC(C)CS(=O)(=O)C1=NN2C(=N)/C(=C\c3ccc(OC(=O)c4ccco4)cc3)C(=O)N=C2S1	–	–	–	–	81	–	87	66
O=C(NCc1ccco1)c1cccc(S(=O)(=O)N2CCN(Cc3ccccc3)CC2)c1	–	–	–	–	–	–	·	·
CNC(=O)C[C@H]1CC[C@H]2[C@@H](COc3ccc(NC(=O)Nc4ccccc4)cc3C(=O)N2C)O1	·	–	·	–	–	–	·	·
CC(C)CN1C(=O)c2ccc(C(=O)Nc3ccccc3C(=O)O)cc2C1=O	–	–	–	–	56	–	57	18
COc1ccccc1Cc1c(-c2cccc(Cl)c2)nc2ccc(Br)cn12	·	–	·	–	38	–	–	–
COc1ccc(NS(=O)(=O)c2cccc(C(=O)NN=Cc3cc(Br)c(O)c(Br)c3)c2)cc1	–	–	–	–	38.8	–	42.8	16.8
O=C(O)c1cccc(NS(=O)(=O)c2ccc(Oc3ccc(S(=O)(=O)Nc4cccc(C(=O)O)c4)cc3)cc2)c1	–	–	–	–	47	–	–	–
CC(=O)N1c2ccc([N+](=O)[O-])cc2NC(=O)CC1C (stereo unspecified)	–	–	–	–	–	–	·	·
O=C(Nc1ccc(C(=O)O)cc1)/C(=C\c1ccc([N+](=O)[O-])cc1)NC(=O)c1ccc(Br)cc1	–	–	–	–	43.8	–	–	7.0
O=C(CN(Cc1ccccc1Cl)S(=O)(=O)c1ccc(Cl)cc1)N/N=C/c1ccc(C(=O)O)cc1	–	–	–	–	70.6	–	55.0	19.9
O=C(OCc1nnc(-c2ccccc2)o1)C12CC3CC(CC(Br)(C3)C1)C2	–	–	–	–	–	–	·	·
